High-throughput results from PubChem BioAssay.
ROMK mod: human ROMK K+ channel modulation, primary screen | P48048 | Tet-inducible ROMK, thallium flux fluorescence; actives lie on both sides | B-score at 10 µM | 130,000 tested, 2% active;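 active = signal ratio slope over the read window, or its plate-corrected B-score, at least 3 SD from the plate mean, either direction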;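 also: B-score of the F/F0 ratio slope over 7 to 12 s after thallium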
p47phox inh: blocks human p47phox regulatory protein of NADPH oxidases; P14598; p47phox/p22phox peptide binding, fluorescence polarization, 2 h; inhibition, % at 24.7 µM; 220,000 tested, 0.53% active; AID 1274;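 active = inhibition above about 30%, limit read from the data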;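 also: 0% = p47phox with labelled peptide and 100% = labelled peptide alone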
RBBP9 inhibitor: human RBBP9 hydrolase inhibition; O75884; recombinant RBBP9, FP-Rh probe fluorescence polarization; inhibition, % at 7.94 µM; 220,000 tested, 0.2% active; AID 1515;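 active = inhibition above the campaign mean of all tested compounds plus 3 SD, cut at about 14% in these data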;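 also: plate controls were DMSO wells with RBBP9 for no effect and wells lacking RBBP9 protein for full effect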
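Material: RBBP9 protein. Amount: RBBP9 at 2.5 µM in dispensed solution, before mixing. Schedule: 30 min then 45 min, 25 °C. Medium: Tris buffer pH 8.0, NaCl, Pluronic. Measured by: fluorescence polarization. Measure: percent inhibition from mP, scaled between DMSO and no-protein wells. Replication: one well per compound.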
WT yeast gro inh: growth inhibition of WT yeast, mitochondrial fusion screen; mitochondrial fusion phenotypic screen, WT strain; inhibition, % at 10 µM; 190,000 tested, 2.1% active; AID 1362; in the data active = inhibition above about 58%; tested in S. cerevisiae
KCC2 mod: modulates chloride dependent transport by human KCC2; Q9H2X9; KCC2 cells, thallium flux FluoZin-2 fluorescence; B-score of Tl+ flux slope (higher = more flux/activation; lower = inhibition) at 10 µM; 190,000 tested, 2.2% active; AID 1456;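 active = thallium flux slope and its plate-corrected score both differing from the plate sample mean at a set confidence after two filtering rounds, in either direction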;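 also: slope of fluorescence scaled to starting intensity during 10 to 20 s after thallium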
Target sequence (Q9H2X9 whole entry, looked up): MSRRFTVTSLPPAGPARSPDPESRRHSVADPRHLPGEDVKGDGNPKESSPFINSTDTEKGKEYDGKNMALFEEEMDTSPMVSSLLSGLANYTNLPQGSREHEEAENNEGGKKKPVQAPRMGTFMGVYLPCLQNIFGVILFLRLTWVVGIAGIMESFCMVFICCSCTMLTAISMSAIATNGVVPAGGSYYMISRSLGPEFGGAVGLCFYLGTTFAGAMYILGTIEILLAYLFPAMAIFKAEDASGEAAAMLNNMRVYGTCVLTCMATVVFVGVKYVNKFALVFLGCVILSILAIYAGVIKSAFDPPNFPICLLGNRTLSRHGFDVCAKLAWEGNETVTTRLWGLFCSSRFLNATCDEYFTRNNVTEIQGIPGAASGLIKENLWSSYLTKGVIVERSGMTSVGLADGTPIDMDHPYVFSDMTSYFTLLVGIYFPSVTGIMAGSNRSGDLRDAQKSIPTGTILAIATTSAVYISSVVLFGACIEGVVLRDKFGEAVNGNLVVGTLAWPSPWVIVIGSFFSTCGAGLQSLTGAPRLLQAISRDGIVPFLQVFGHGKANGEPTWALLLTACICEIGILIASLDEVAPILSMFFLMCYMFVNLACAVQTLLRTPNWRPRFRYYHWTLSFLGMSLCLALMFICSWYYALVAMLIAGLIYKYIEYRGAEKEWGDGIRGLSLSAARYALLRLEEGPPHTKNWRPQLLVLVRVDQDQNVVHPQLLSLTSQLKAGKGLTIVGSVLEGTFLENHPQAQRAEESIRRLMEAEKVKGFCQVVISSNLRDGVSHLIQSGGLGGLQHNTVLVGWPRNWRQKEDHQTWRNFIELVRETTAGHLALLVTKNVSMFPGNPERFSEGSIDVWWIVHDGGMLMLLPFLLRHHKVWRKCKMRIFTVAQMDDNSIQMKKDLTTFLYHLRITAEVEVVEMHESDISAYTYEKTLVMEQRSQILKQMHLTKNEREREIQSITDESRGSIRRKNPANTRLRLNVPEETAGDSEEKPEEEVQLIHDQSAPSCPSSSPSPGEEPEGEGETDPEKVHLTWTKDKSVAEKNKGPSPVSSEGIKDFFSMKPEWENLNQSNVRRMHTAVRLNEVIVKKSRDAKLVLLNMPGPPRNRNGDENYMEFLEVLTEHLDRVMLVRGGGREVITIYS
14-3-3 Bad PPI: disrupts binding of bovine 14-3-3 zeta to phospho-Bad peptide; inhibition, % at 21.7 µM; AID 781; 220,000 tested, 0.71% active; P63103; TR-FRET 14-3-3zeta/Dy647-pBad peptide displacement, 1 h;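 active = inhibition above about 70%, limit read from the data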;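 also: 0% = full 14-3-3 plus peptide FRET controls and 100% = background without 14-3-3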
Starred values were filed as active, the others as inactive; . = no result shown; ! = a repeat was not active. A selection: hits, their analogues and other compounds. The true share with any hit is near 5.8%.

SMILES	ROMK mod	p47phox inh	RBBP9 inhibitor	WT yeast gro inh	KCC2 mod	14-3-3 Bad PPI
CN(NC(=S)Nc1ccc(OC(F)F)cc1)C(=S)Nc1ccc(OC(F)F)cc1	.	-8.2	-3.8	65.1*	0.584	-4.5
Clc1ccsc1-c1csc(-c2cccnc2)n1	-0.0916	-5.8	2.0	2.4	.	8.2
COCCN1C(=O)/C(=C/c2ccc(N3CCCC3)cc2)SC1=S	-3.49*	-29.6	-8.8	7.5	-0.958	-6.7
CN(C)c1ccc(/C=N/NC(=O)C(O)(c2ccccc2)c2ccccc2)o1	.	-17.4	-14.4	2.1	.	-1.9
CCc1[nH]nc2c1C(c1ccc(Br)s1)C(C#N)=C(N)O2 (stereo unspecified)	-4.17*	-25.8	-10.1	12.0	-4.44*	-7.9
Cc1c(Br)c([N+](=O)[O-])nn1C(C)C(=O)NCc1ccco1 (stereo unspecified)	.	-6.4	-0.4	6.4	1.94	1.6
CCc1ccc(NC(=O)CSc2nc3ccccc3c(=O)n2CCCN2CCC(C)CC2)cc1	-2.52	-1.7	-6.5	79.1*	0.0294	-19.7
CCOc1ccc2nc(SC3CC(=O)N(c4ccccc4)C3=O)sc2c1 (stereo unspecified)	.	-7.8	-2.1	7.3	1.19	4.8
CCN(C(=O)COC(=O)c1cncc(Br)c1)C1CCS(=O)(=O)C1 (stereo unspecified)	0.17	1.6	10.2	-3.6	0.652	-10.1
COc1ccc(OCCNC(=S)Nc2cccc3ccccc23)cc1	.	-0.1	-5.6	60.2*	.	-10.0
COc1cc(C(=O)N2CCN(C(=O)C3CC3)CC2)cc(OC)c1OC	1.94	-0.8	-5.5	-5.0	0.698	-1.0
O=C(/C=C/c1c[nH]c2ccccc12)c1cccc2ccccc12	.	-8.0	-7.3	61.5*	-0.719	-0.8
c1csc(CNc2nc(-c3cccs3)nc3ccccc23)c1	0.0151	-17.1	-18.0	79.0*	0.131	-3.1
CN(c1ccccc1)S(=O)(=O)c1cccc(C(=O)Nc2nn[nH]n2)c1	.	3.1	9.7	.	.	1.5
Cc1c(O)nc(SCC(=O)Nc2ccc3c4c(cccc24)CC3)n(-c2ccc(F)cc2)c1=O	1.1	-3.6	-6.0	1.9	0.0838	-31.0
O=C(O)Cc1cn(-c2ccccc2)nc1-c1ccccc1	0.423	-8.2	-6.5	-20.7	0.146	-6.2
Cc1ccc(NC(=O)c2[nH]cnc2C(=O)NN)cc1	1.47	2.8	-8.6	-2.5	1.21	-22.4
NC(=S)N/N=C/c1c(O)ccc2ccccc12	0.438	-8.7	8.8	.	3.83	-5.6
Cc1sc(NC(=O)c2ccco2)c(CN2CCN(c3ccccc3)CC2)c1C	-1.45	-17.3	-12.8	6.5	-0.976	80.1*
O=S(=O)(NC1CCCCC1Oc1ccccc1)c1ccc(Cl)cc1 (stereo unspecified)	-0.416	-2.0	-8.9	61.0*	-0.0212	-16.2
COC(=O)c1c(-c2c(Cl)cccc2Cl)noc1NC(=O)N(C)C	.	-1.6	5.8	.	.	-5.1
COc1cccc(-c2nc(N3CCCCC3C)c3ccccc3n2)c1O (stereo unspecified)	-0.159	-26.2	-1.6	63.5*	-2.02	-3.4
O=C(Nc1ccc(Cl)cc1)N1CCC(c2nc(-c3ccccc3Cl)no2)CC1	.	-3.0	-5.7	64.5*	-0.741	-6.9
C/C(=N/NC(=O)COc1cc(C)ccc1C(C)C)C(=O)O	1.05	2.9	-7.1	11.1	0.101	10.1
COc1ccc(NC(=O)CSc2ccc3c(c2)OCCO3)cc1OC	.	-2.9	-2.8	86.3*	0.0581	-13.5
SMILES	ROMK mod	p47phox inh	RBBP9 inhibitor	WT yeast gro inh	KCC2 mod	14-3-3 Bad PPI
Cc1cccc(Nc2nnc(SC/C(O)=C(\C#N)c3nc4ccccc4[nH]3)s2)c1	-0.452	-67.8	-12.5	-4.4	-1.86	-11.2
CC(=O)Nc1ccc(S(=O)(=O)N2CCCC2C(=O)Nc2ccc3c(c2)OCCO3)cc1 (stereo unspecified)	-0.0277	0.8	-7.5	-13.7	0.26	-7.8
COCC(=O)Nc1nnc(-c2ccc(C(C)(C)C)cc2)s1	-0.00476	0.2	-11.7	70.4*	1.07	2.8
CCCNC(=S)N1CCN(Cc2ccc3c(c2)OCO3)CC1	-0.523	-1.7	-6.3	5.0	-0.692	20.4
Cc1ccc2cc(CCNS(=O)(=O)c3ccc(F)cc3)c(=O)[nH]c2c1C	.	-8.2	-1.2	-12.9	-1.27	13.5
NS(=O)(=O)c1ccc(CCNC(=O)c2ccc3ccccc3n2)cc1	-1.29	-1.3	-3.3	-7.7	0.151	-5.3
Cc1ccc(C2(c3ccc(C)cc3)CC2C(=O)Nc2ccc([N+](=O)[O-])cc2O)cc1 (stereo unspecified)	-0.512	-24.2	-5.7	88.3*	0.0169	12.1
CCC1(C)Cc2ccccc2-c2nc(NCCCO)n(-c3ccccc3)c(=O)c21 (stereo unspecified)	-0.00182	-8.2	-11.3	0.2	-0.93	-0.1
CCN1CCCc2cc(CN(CCN3CCOCC3)C(=S)Nc3cccc(OC)c3)ccc21	0.467	-19.0	-3.0	18.8	1.07	10.4
CCCCCOC(=O)NC1CCS(=O)(=O)C1 (stereo unspecified)	-0.69	-9.5	-4.3	-11.8	-0.0145	-10.9
CC1CCc2sc(C(=O)N/N=C/c3ccc(O)cc3)cc2C1 (stereo unspecified)	.	-6.0	-12.9	.	.	-1.6
CC(C)CC(=O)Nc1ccc2ccccc2c1	-2.2	91.2*!	-4.2	-23.0	0.23	-10.2
O=C(NC(=S)N1CCN(Cc2ccc3c(c2)OCO3)CC1)c1cccc(Br)c1	4.89*	-3.8	-3.4	60.5*	79.4*	-9.0
CCOC(=O)c1ccc(NC(=S)NCCc2ccc(F)cc2)cc1	0.153	-10.9	-21.4	53.6	-0.478	-1.8
C=C(C)C1CC=C(C)/C(=N/NC(=O)COc2ccc(C)cc2)C1 (stereo unspecified)	.	3.1	-10.0	-10.0	0.871	-12.3
CCOC(=O)C1=C(C)NC(=O)NC1c1c(C)nn(-c2ccccc2)c1Cl (stereo unspecified)	2.25	-10.4	0.3	-11.2	-0.359	92.7*
c1ccc(N(c2ccccc2)c2nc(N3CCCC3)nc(-n3ccnc3)n2)cc1	0.302	5.5	5.2	78.5*	-0.26	11.2
Cc1c(Cl)cccc1NC(=S)NCC1COc2ccccc2O1 (stereo unspecified)	-1.22	-8.2	-1.2	59.4*	-1.22	-5.6
COc1ccc(C2Cc3ccccc3C(=O)O2)cc1 (stereo unspecified)	0.894	-11.1	1.6	7.3	.	-7.9
COc1cc(C(=O)NCC(=O)OCCN2C(=O)c3ccccc3C2=O)cc(OC)c1OC	-0.766	-8.3	-3.3	8.2	1.07	-11.6
O=C(C1=C[C@H](c2csc3ccccc23)C[C@H](OCc2ccc(CO)cc2)O1)N1CCN(Cc2ccccc2)CC1	.	.	-6.9	96.6*	-0.495	12.4
